In paper PMC7720656 (Journal of medicinal chemistry, 2020):
Entries after “also recorded” stand apart in the source; their conditions may differ. Marks after values point to notes of the source that are not given here.

Columns and labels:
S. aureus ATCC29213 = test: MIC by microdilution, S. aureus ATCC29213; format: cell-based, Staphylococcus aureus; conditions: for antibacterial activity in words / antibacterial activity, active / inactive: by MIC with S. aureus ATCC29213; for increase in MIC with added bovine serum albumin: S. aureus ATCC29213
[1] = plasma protein binding; ref [26]; cited from earlier work
Pharmacokinetics in mice = format: in vivo; conditions: for clearance relative to hepatic blood flow: mice
MRSA strain NRS70 = test: Time-kill assays; format: cell-based, Staphylococcus aureus; conditions: NRS70, 0.5 to 16 × MIC
Outline: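 Cultures of MRSA NRS70 were exposed to the test compound, with a no-antibiotic control tube. At 3, 6, 12 and 24 h, aliquots were plated on LB agar for colony counts, with a detection limit of >50 CFU/mL. A ≥3-log10 drop from the starting inoculum counted as bactericidal. Run in triplicate.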

[2] = tested on: S. haemolyticus ATCC 29970; test: MIC against Gram-positive organisms; format: cell-based; conditions: Staphylococcus haemolyticus, ATCC29970, read-out: MIC S. haemolyticus ATCC 29970
[3] = mice, 10 mg/kg iv; ref Bouley [25]; cited from earlier work
allosteric site of PBP2a = conditions: read-out: Kd for binding to the allosteric site of PBP2a; ref [23]; cited from earlier work

## N#Cc1ccc(/C=C/c2nc3ccccc3c(=O)n2-c2cccc(NC(=O)NCc3cnc[nH]3)c2)cc1 [compound 92]
S. aureus ATCC29213
  antibacterial activity in words: detrimental to the activity

## N#Cc1ccc(/C=C/c2nc3ccccc3c(=O)n2-c2cc(C(=O)O)ccc2Cl)cc1 [compound 74]
S. aureus ATCC29213
  antibacterial activity in words: retained acceptable MIC values
  antibacterial activity, active / inactive: active

## N#Cc1ccc(/C=C/c2nc3ccccc3c(=O)n2-c2cccc(NC(=O)C(F)(F)F)c2)cc1 [compound 88]
S. aureus ATCC29213
  antibacterial activity, active / inactive: active

## O=C(O)c1cccc(-n2c(/C=C/C3CC3)nc3ccccc3c2=O)c1 [compound 48]
S. aureus ATCC29213
  antibacterial activity in words: loss of activity

## C#Cc1ccc(/C=C/c2nc3ccccc3c(=O)n2-c2cccc(C(=O)O)c2)cc1 [compound 57]
[1]
  PPB: 99.6 ± 0.04^h %
S. aureus ATCC29213
  antibacterial activity, active / inactive: active

## O=C(O)c1cccc(-n2c(/C=C/c3ccc(Cl)cc3)nc3ccccc3c2=O)c1 [compound 58]
S. aureus ATCC29213
  increase in MIC with added bovine serum albumin: ≤ 4 fold
  antibacterial activity, active / inactive: active

## Cc1ccc(C(=O)O)cc1-n1c(/C=C/c2ccc(C#N)cc2)nc2ccccc2c1=O [compound 75]
S. aureus ATCC29213
  antibacterial activity in words: retained acceptable MIC values
  antibacterial activity, active / inactive: active

## N#Cc1ccc(/C=C/c2nc3ccccc3c(=O)n2-c2cc(C(=O)O)ccc2C(F)(F)F)cc1 [compound 76]
S. aureus ATCC29213
  antibacterial activity in words: loss of antibacterial property
  antibacterial activity, active / inactive: inactive

## O=C(O)c1cccc(-n2c(CCc3ccc(F)cc3)nc3ccccc3c2=O)c1 [compound 115]
S. aureus ATCC29213
  increase in MIC with added bovine serum albumin: ≤ 4 fold

## N#Cc1ccc(/C=C/c2nc3ccccc3c(=O)n2-c2cc(C(=O)O)ccn2)cc1 [compound 84]
S. aureus ATCC29213
  antibacterial activity in words: loss of antibacterial property; also recorded: loss of activity

## N#Cc1ccc(/C=C/c2nc3ccccc3c(=O)n2-c2cccc(C(=O)O)c2O)cc1 [compound 81]
S. aureus ATCC29213
  antibacterial activity in words: loss of antibacterial property

## O=C(O)c1cccc(-n2c(/C=C/c3ccc(I)cc3)nc3ccccc3c2=O)c1 [compound 59]
S. aureus ATCC29213
  antibacterial activity, active / inactive: active

## CC(=O)NS(=O)(=O)c1cccc(-n2c(/C=C/c3ccc(C#N)cc3)nc3ccccc3c2=O)c1 [compound 95]
S. aureus ATCC29213
  antibacterial activity, active / inactive: active

## N#Cc1ccc(/C=C/c2nc3ccccc3c(=O)n2-c2cccc(CNC(=O)C(F)(F)F)c2)cc1 [compound 99]
S. aureus ATCC29213
  antibacterial activity, active / inactive: active

## N#Cc1ccc(/C=C/c2nc3ccccc3c(=O)n2-c2cccc(N)c2)cc1 [compound 111]
S. aureus ATCC29213
  antibacterial activity in words: potent activity

## COc1ccc(C(=O)O)cc1-n1c(/C=C/c2ccc(C#N)cc2)nc2ccccc2c1=O [compound 79]
S. aureus ATCC29213
  antibacterial activity in words: loss of antibacterial property

## N#Cc1ccc(/C=C/c2nc3ccccc3c(=O)n2-c2cccc(C(=O)O)n2)cc1 [compound 83]
S. aureus ATCC29213
  antibacterial activity in words: loss of antibacterial property; also recorded: loss of activity

## N#Cc1ccc(/C=C/c2nc3ccccc3c(=O)n2-c2cc(C(=O)O)ccc2F)cc1 [compound 73, (E)-3-(5-Carboxy-2-fluorophenyl)-2-(4-cyanostyryl)-quinazolin-4(3H)-one]
Pharmacokinetics in mice; female, ICR, mouse, plasma, iv, 10 mg/kg
  clearance: 7.7 mL/min/kg
Pharmacokinetics in mice; 10 mg/kg iv
  clearance relative to hepatic blood flow: < 10%
MRSA strain NRS70
  time-kill behaviour of compound alone: bacteriostatic
[2]
  MIC: ≤ 4 µg/mL
S. aureus ATCC29213
  increase in MIC with added bovine serum albumin: ≤ 4 fold
  antibacterial activity, active / inactive: active

## N#Cc1ccc(/C=C/c2nc3ccccc3c(=O)n2-c2cccc(C(=O)O)c2)cc1 [compound 1, (E)-3-(3-Carboxyphenyl)-2-(4-cyanostyryl)quinazolin-4(3H)-one]
MRSA strain NRS70
  time-kill behaviour of compound alone: bacteriostatic
[3]
  CL: 6.9 mL/min/kg
S. aureus ATCC29213
  increase in MIC with added bovine serum albumin: ≤ 4 fold
  antibacterial activity in words: potent activity

## N#Cc1ccc(/C=C/c2nc3ccccc3c(=O)n2-c2cccc(NC(=O)NCCc3cnc[nH]3)c2)cc1 [compound 93]
S. aureus ATCC29213
  antibacterial activity in words: detrimental to the activity

## CCN1CCN(C(=O)N[C@@H](C(=O)N[C@@H]2C(=O)N3[C@@H]2SC(C)(C)[C@@H]3C(=O)O)c2ccccc2)C(=O)C1=O [piperacillin]
Allosteric site of PBP2a
  Kd: 400 µM

## N#Cc1ccc(/C=C/c2nc3ccccc3c(=O)n2-c2cccc(S(N)(=O)=O)c2)cc1 [compound 94]
Pharmacokinetics in mice; 5 mg/kg iv
  clearance relative to hepatic blood flow: > 10%
S. aureus ATCC29213
  increase in MIC with added bovine serum albumin: ≤ 4 fold
  antibacterial activity, active / inactive: active

## N#Cc1ccc(/C=C/c2nc3ccccc3c(=O)n2-c2cc(C(=O)O)ccc2O)cc1 [compound 78]
S. aureus ATCC29213
  antibacterial activity in words: loss of antibacterial property
  antibacterial activity, active / inactive: inactive

## C#Cc1ccc(/C=C/c2nc3ccccc3c(=O)n2-c2cccc(S(N)(=O)=O)c2)cc1 [compound 113]
Pharmacokinetics in mice; 5 mg/kg iv
  clearance relative to hepatic blood flow: > 10%

## N#Cc1ccc(/C=C/c2nc3ccccc3c(=O)n2-c2cc(O)cc(C(=O)O)c2)cc1 [compound 77]
S. aureus ATCC29213
  antibacterial activity, active / inactive: inactive

## N#Cc1ccc(CSc2nc3ccccc3c(=O)n2-c2cccc(C(=O)O)c2)cc1 [compound 125]
S. aureus ATCC29213
  increase in MIC with added bovine serum albumin: ≤ 4 fold
